Measured values from ChEMBL document CHEMBL4825712.

Experiments:
[1] = test system: Influenza A virus; assay: Antiviral activity against Influenza A virus A/WSN/33(H1N1) infected in human A549 cells assessed as viral replication measured after 24 hrs by immunofluorescence microscopy; assay type: functional, organism-based; conditions: A/WSN/1933(H1N1); for IC50: A549, 24 h; for IC90: A549, time 24 hrs
Summary of the method: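 A549 cells were infected with A/WSN/33 at MOI 0.01 for 24 h, then fixed in 4% formaldehyde and permeabilized with 0.1% Triton X-100. They were immunostained for NP with an Alexa-488 secondary plus DAPI and imaged on an image cytometer. Percent infection = NP-positive cells divided by total cells.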

[2] = test system: A549; assay: Cytotoxicity against human A549 cells by MTT assay; assay type: cell-based
Summary of the method: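 MTT assay run according to the manufacturer's instructions, concurrently with NP immunostaining of infected A549 cultures.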

[3] = Selectivity index, ratio of CC50 for human A549 cells to IC50 for antiviral activity against Influenza A virus A/WSN/33(H1N1) infected in human A549 cells; assay type: toxicity, cell-based; conditions: read-out: Selectivity Index
Summary of the method: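 Ratio of CC50 to IC50. IC50 came from A549 cells pretreated 2 h with compound, then infected 24 h with WSN-PB2-Nanoluc at MOI 0.02 and read by Nano-Glo luminescence. CC50 was measured by CellTiter-Glo.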

Compound | IC50 [1] [µM] | IC90 [1] [µM] | CC10 [2] [µM] | CC50 [2] [µM] | selectivity ratio [3]
CCN(c1ccc(F)cc1F)S(=O)(=O)c1ccccc1Cl | > 25 | > 25 | > 25 |  | 
CCN(c1ccc(C)nc1)S(=O)(=O)c1cc(Cl)ccc1Cl | > 5 |  |  |  | 
CCN(c1ccc(Cl)cc1F)S(=O)(=O)c1cc(Cl)ccc1Cl | 0.15 | 1.8 | > 5 | > 5 | > 33
COCCN(c1ccc(Cl)cc1C)S(=O)(=O)c1cc(Cl)ccc1Cl | 1.2 | 6 | > 5 | > 5 | > 4
CCN(c1c(F)cc(Cl)cc1F)S(=O)(=O)c1cc(Cl)ccc1Cl | 0.41 | > 5 | 0.025 | > 5 | > 12
CCN(c1ccc(F)cc1F)S(=O)(=O)c1ccc(Cl)cc1Cl | > 25 | > 25 | > 25 |  | 
CCN(c1ccc(F)cc1F)S(=O)(=O)c1ccc(Cl)c(Cl)c1 | > 25 | > 25 | > 25 |  | 
Cc1ccccc1N(C(C)C)S(=O)(=O)c1cc(Cl)ccc1Cl | 1.8 | > 5 | > 5 | > 5 | > 3
Cc1cc(Cl)ccc1N(CC1CC1)S(=O)(=O)c1cc(Cl)ccc1Cl | 0.49 | 2.8 | > 5 | > 5 | > 10
CCN(c1ccc(CCN)cc1)S(=O)(=O)c1cc(Cl)ccc1Cl | > 25 | > 25 | > 25 | > 25 | 
CCN(c1ccc(F)cc1F)S(=O)(=O)c1cc(F)ccc1Cl | 0.22 | 9.8 |  |  | > 114
C=CCN(c1ccccc1C)S(=O)(=O)c1cc(Cl)ccc1Cl | 0.12 | 0.57 | > 5 | > 5 | > 42
CCN(c1ccc(F)cc1F)S(=O)(=O)c1cc(Cl)cc(Cl)c1 | 0.75 |  | 25 |  | > 33
CCN(c1ccc(F)cc1F)S(=O)(=O)c1cccc(Cl)c1Cl | > 25 | > 25 | > 25 |  | 
CCN(c1cnccc1C)S(=O)(=O)c1cc(Cl)ccc1Cl | > 5 |  |  |  | 
C#CCN(c1ccc(Cl)cc1C)S(=O)(=O)c1cc(Cl)ccc1Cl | 0.12 | 3.4 | > 5 | > 5 | > 42
CCN(c1ccc(F)cc1F)S(=O)(=O)c1ccccc1 | > 25 | > 25 | > 25 |  | 
CCN(c1ccncc1F)S(=O)(=O)c1cc(Cl)ccc1Cl | > 5 |  |  |  | 
CCN(c1ccc(C)cc1)S(=O)(=O)c1cc(Cl)ccc1Cl | 0.084 | 1.8 | > 25 | > 25 | > 298
CCN(c1cnc(C)nc1)S(=O)(=O)c1cc(Cl)ccc1Cl | > 5 |  |  |  | 
CCN(c1ccc(F)cc1F)S(=O)(=O)c1cccc(Cl)c1 | 0.49 | 10.3 | 10.3 |  | > 51
CCN(c1ccc(F)cc1F)S(=O)(=O)c1cc(F)ccc1F | 3.4 | > 25 | > 25 |  | > 7
CCN(c1ccccc1Cl)S(=O)(=O)c1cc(Cl)ccc1Cl | 0.15 | 1.5 | > 5 | > 5 | > 33

Compound | IC50 [1] [µM] | IC90 [1] [µM] | CC10 [2] [µM] | CC50 [2] [µM] | selectivity ratio [3]
CCN(c1ccc(CC(=O)N2CCN(C)CC2)cc1)S(=O)(=O)c1cc(Cl)ccc1Cl | > 25 | > 25 | > 25 | > 25 | 
CCN(c1c(C)cc(Cl)cc1Cl)S(=O)(=O)c1cc(Cl)ccc1Cl | 0.39 | > 5 | > 5 | > 5 | > 13
CCN(c1ccc(F)cc1F)S(=O)(=O)c1c(Cl)cccc1Cl | > 25 | > 25 | > 25 |  | 
Cc1cc(Cl)ccc1N(CCF)S(=O)(=O)c1cc(Cl)ccc1Cl | 35 | > 5 | > 5 | > 5 | > 9
CCN(c1ccc(Cl)cn1)S(=O)(=O)c1cc(Cl)ccc1Cl | > 5 |  |  |  | 
CCN(c1ccccc1C#N)S(=O)(=O)c1cc(Cl)ccc1Cl | 0.17 | 2.1 | > 5 | > 5 | > 29
Cc1ccccc1N(C)S(=O)(=O)c1cc(Cl)ccc1Cl | > 5 | > 5 | > 5 | > 5 | 
CCN(c1ccc(CC(=O)O)cc1)S(=O)(=O)c1cc(Cl)ccc1Cl | > 25 | > 25 | > 25 | > 25 | 
CCOC(=O)Cc1ccc(N(CC)S(=O)(=O)c2cc(Cl)ccc2Cl)cc1 | 0.08 | 5.7 | > 5 | > 5 | > 63
CCN(c1ccc(CCNC(C)=O)cc1)S(=O)(=O)c1cc(Cl)ccc1Cl | > 25 | > 25 | > 25 | > 25 | 
CCN(c1ccccc1)S(=O)(=O)c1cc(Cl)ccc1Cl | 0.86 | 6.9 | > 5 | > 5 | > 6
CCN(c1ccc(C)nn1)S(=O)(=O)c1cc(Cl)ccc1Cl | > 5 |  |  |  | 
CCN(c1ccc(F)cc1F)S(=O)(=O)c1cc(Cl)ccc1F | 0.82 | 18.5 |  |  | > 30
Cc1cc(Cl)ccc1N(C(F)F)S(=O)(=O)c1cc(Cl)ccc1Cl | 1.3 | > 5 | > 5 | > 5 | > 4
CCN(c1ccncc1Cl)S(=O)(=O)c1cc(Cl)ccc1Cl | > 5 |  |  |  | 
C=CCN(c1ccc(Cl)cc1C)S(=O)(=O)c1cc(Cl)ccc1Cl | 0.037 | 0.43 | > 5 | > 5 | > 135
CCN(c1cnc(C)cn1)S(=O)(=O)c1cc(Cl)ccc1Cl | > 5 |  |  |  | 
Cc1cc(Cl)ccc1N(CCO)S(=O)(=O)c1cc(Cl)ccc1Cl | > 5 | > 5 | > 5 | > 5 | 
CCN(c1ccc(CCO)cc1)S(=O)(=O)c1cc(Cl)ccc1Cl | > 25 | > 25 | > 25 | > 25 | 
C#CCN(c1ccccc1C)S(=O)(=O)c1cc(Cl)ccc1Cl | 0.38 | 5.1 | > 5 | > 5 | > 13
CCN(c1ccc(F)cc1)S(=O)(=O)c1cc(Cl)ccc1Cl | 0.068 | 0.94 | > 5 | > 5 | > 74
Cc1ccccc1NS(=O)(=O)c1cc(Cl)ccc1Cl | > 5 | > 5 | > 5 | > 5 | 
